High-throughput results deposited in PubChem BioAssay by several laboratories.
A1 inh: caspase 3/7 activation in MEF A1-2A-BIM cells, primary screen, A1 inhibitor project, cell-based, luminescence, HTS. Caspase-Glo 3/7 luminescence, 3 h; percent of clofoctol response, vehicle zero. AID 2462, 2010. hit rate 0.066% among 330,000. caspase activation, % (test concentration not listed);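 active means over half of replicate activation scores above 10%, or exactly half above 10 with the replicate mean above 10; inconclusive means replicate mean below 10 yet half the replicates above 10; inactive means over half of replicates below 10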
Beta apoptosis: inhibitors of cytokine-induced beta cell apoptosis, primary screen, luminescence; INS-1E cytokine-induced death, ATP luminescence, 48 h; percent of positive-control rescue, neutral wells zero; protection from apoptosis, % (no concentration beside the values); hit rate 0.8% among 300,000;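 active means Every replicate reaches about 75%, or at least half do and their mean reaches it too, limit read from the data; inconclusive means At least half of replicates reach the limit but their mean does not; inactive means Under half of replicates reach the limit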;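 further: 0% = cytokine-treated negative control wells and 100% = positive control rescue; higher means more ATP so stronger rescue from cytokine killing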
KLF5 inhibitor: KLF5 expression inhibitors, primary screen, DLD-1 cells, luminescence; DLD-1 KLF5 promoter-luciferase reporter; inhibition, % at 5 µM; hit rate 0.23% among 290,000;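 active means inhibition above a per-plate limit of that plate's mean compound inhibition plus 3 SD, cut at about 60% in these data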;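 further: 0% = DMSO wells and 100% = LY294002 at 200 µM; higher means less KLF5 promoter-driven luciferase light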
HIF activator: HIF pathway transcriptional activators, primary screen, cell-based, U2OS HRE-luciferase, luminescence | U2OS HRE-luciferase reporter; normalized: DMSO 0%, desferrioxamine 100% | activation, % at 7.5 µM (by protocol) | hit rate 0.32% among 300,000 | AID 1910, 2009;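 active means mean activation of at least 10% of the iron chelator positive control signal, with at least half of replicates also reaching 10%; inconclusive means mean and replicate majority disagree about reaching 10%; inactive means mean and most replicates under 10%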
T cruzi repl: inhibitors of intracellular T. cruzi growth, primary screen, luminescence, NIH3T3 host cells; inhibition, % (no concentration beside the values); AID 1885, 2009; hit rate 1.4% among 300,000; T. cruzi beta-gal in NIH3T3, 90 h;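 active means mean inhibition across valid replicates above about 55%, limit read from the data; inconclusive means mean below that limit but half or more replicates reach it; inactive means mean below it, under half of replicates reach it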;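 further: signal also drops with host cell toxicity which is not excluded here; 0% = plate median of DMSO wells and 100% = zero luminescence signal; higher percent means less beta-gal luminescence so fewer parasites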
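compound dosing = single 50 nL compound addition per well in DMSO | material = NIH/3T3 host cells with β-galactosidase reporter T. cruzi | input = 5,000 host fibroblasts per well | timing = ≥90 h infection period, 3 h prior cell attachment | read-out basis = percent inhibition of parasite-derived β-gal signal | detection = GalScreen β-gal luminescence, detergent lysis, 60 min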
* = called active by the depositor; ? = inconclusive; nt = no result given. In the library only some 2.3% were active in any assay of this set; here they are far more common.

SMILES	A1 inh	Beta apoptosis	KLF5 inhibitor	HIF activator	T cruzi repl
O=C(Nc1ccccc1N1CCCC1)c1ccc([N+](=O)[O-])cc1Cl	1	0	-31	0	56*
CCc1ccc(OCC(=O)NC(NC(=S)Nc2ccccc2)C(Cl)(Cl)Cl)cc1 (stereo unspecified)	-1	9	-10	-1	5
COc1ccc(-n2c(-c3ccc(Cl)cc3)c[n+]3c2CCc2ccccc2-3)cc1	1	110*	0	1	74*
C/C(Cn1cnc([N+](=O)[O-])n1)=N\NC(=O)c1ccccc1O	1	1	-11	0	56*
COc1cccc(-c2nc(CCl)cs2)c1	0	5	-59	2	61*
O=c1c2ccccc2sn1-c1ccc(S(=O)(=O)N2CCCC2)cc1	-5	12	-30	0	63*
O=C(Nc1ccon1)C12CC3CC(C1)CC(n1cnc([N+](=O)[O-])n1)(C3)C2	0	-1	-32	0	59*
O=C(c1ccc([N+](=O)[O-])o1)N1CCN(c2nc3c(F)cc(F)cc3s2)CC1	0	57	nt	0	56*
O=C1CSCN1c1ccc(Cl)cc1	1	-3	-20	184*	0
CNNC(=O)C(C)NC(=O)c1ccc(Br)cc1 (stereo unspecified)	0	-5	-12	38*	-7
O=C(Nc1ccc(C(F)(F)F)cc1)N1CCN(c2ccnc3cc(Cl)ccc23)CC1	0	11	-34	-1	69*
COc1ccc(S(=O)(=O)NCC(=O)NCc2cc(=O)n(C)c(=O)n2C)cc1C	1	-2	-33	1	3
O=C(Nc1ccc2ccccc2c1)C(c1ccccc1)C1CCCC1 (stereo unspecified)	0	29	17	0	64*
O=C1CC(NS(=O)(=O)c2cc(F)ccc2F)CN1c1cccc(F)c1 (stereo unspecified)	0	-1	nt	0	2
COc1cccc(/C=N/NC(=O)CSc2ccccc2C)c1OC	1	-1	3	0	-7
CC(C)C(NC(=O)c1ccc(F)cc1)C(=O)N1CCOCC1 (stereo unspecified)	0	-5	nt	nt	nt
Cc1ccc(S(=O)(=O)N2CCC(C(=O)OCC(=O)NC(C)c3ccc(F)cc3)CC2)cc1C (stereo unspecified)	0	4	nt	nt	nt
COc1cccc(-c2cc(C(F)(F)F)n3ncc(C(=O)N4CCc5ccccc5C4)c3n2)c1	0	0	-33	0	14
CCOC(=O)c1c(C)nc2ccc(C)cn12	0	1	-68	0	-2
Cn1c(N)c(C(=O)COC(=O)COc2cc(Cl)c(Cl)cc2Cl)c(=O)n(C)c1=O	1	-1	nt	nt	nt
O=C(N/C(=C\c1ccco1)C(=O)N1CCCC(CO)C1)c1ccccc1 (stereo unspecified)	0	-3	2	-1	-4
CC(C#N)Sc1ncnc2sc(-c3ccccc3)cc12 (stereo unspecified)	1	-1	1	0	-1
Cc1c(C(=O)OCC(C)C)[nH]c2c1C(=O)CC(c1cccs1)C2 (stereo unspecified)	0	17	37	0	55*
Cc1ccc2c(CN3CCN(Cc4ccccc4)CC3)cc(=O)oc2c1	0	-2	20	-10	59*
Cc1csc(CNc2ncnc3ccc(-c4ccc5c(c4)OCCO5)cc23)c1	1	4	nt	nt	nt
SMILES	A1 inh	Beta apoptosis	KLF5 inhibitor	HIF activator	T cruzi repl
Cc1ccc(OC(F)F)c(NC(=O)Nc2cccc(C(F)(F)F)c2)c1	0	66	-10	-1	55*
COc1ccc(Cn2c(SCc3cc(C)ccc3C)nc3cc(OC)c(OC)cc3c2=N)cc1	1	105*	-27	-3	59*
CN(Cc1ccccc1)C(=O)C1CCCN(Cc2cccc(Cl)c2)C1 (stereo unspecified)	0	5	3	0	60*
Clc1ccc(Nc2nc(-c3ccncc3)cs2)cc1	0	-2	-15	3	57*
CCOc1cc(-c2sc(Nc3cc(C)ccc3OC)n[n+]2-c2ccccc2)ccc1OC	0	94*	nt	nt	nt
COc1ccc([N+](=O)[O-])cc1Nc1c2ccccc2nc2ccccc12	0	66	66*	1	33
COc1ccc(/C=C/C(=O)Oc2ccc(C)cc2)cc1	0	nt	-18	1	-27
CCOC(=O)N1CCC(n2c(SCC(=O)Nc3ccccc3OC)nc3ccccc3c2=O)CC1	0	nt	-23	-2	56*
O=C(NC1CCN(Cc2ccccc2)CC1)C1CCN(S(=O)(=O)c2ccccc2)CC1	0	1	-8	0	57*
O=C(Cn1ncn2c(cc3sccc32)c1=O)NC1CCCC1	0	-13	-22	1	-8
CCC(C)c1ccccc1NC(=O)c1cccc(-n2cnnn2)c1 (stereo unspecified)	0	-1	nt	nt	nt
O=C(Nc1nc(-c2cccnc2)cs1)c1cccc([N+](=O)[O-])c1	0	5	-1	3	7
Cc1c(C(C)C)c(=O)n(-c2ccc(S(=O)(=O)NCc3ccccc3)cc2)n1C	-1	105*	-21	-1	-43
COc1ccc(CCN(C)C2CCCN(C(=O)Cn3cnnn3)C2)cc1OC (stereo unspecified)	-1	3	-7	0	38
COc1ccc(/C(C)=N/NC(=O)c2cc(-c3cccnc3)nc3ccccc23)cc1	0	-1	-33	0	-19
Cc1ccc(OCCN2CCN(c3ncnc4sc(C)c(C)c34)CC2)cc1	0	114*	-9	0	-27
CCOc1ccc(Nc2nc(Cc3nnc(SCC(=O)c4ccc(C)c(C)c4)o3)cs2)cc1	0	97*	4	2	7
Cc1ccnc(NC(=O)c2cc([N+](=O)[O-])cc([N+](=O)[O-])c2)c1	0	-5	-8	-1	60*
COc1ccc(Cl)cc1NC(=O)COC(=O)Cc1cc(OC)c(OC)c(OC)c1	1	6	nt	nt	nt
Cc1ccc(N=Nc2c(N)n[nH]c2N)cc1	-3	-3	-91	1	5
O=C1C(=O)c2ccccc2C([O-])=C1[n+]1ccccc1	0	-5	-2	0	-10
CN(C)c1nc(SCCOC(=O)c2ccccc2)nc(N(C)C)n1	0	-7	-24	-1	4
COC(=O)c1sc(N2C(=O)C(O)=C(C(=O)c3ccc(C)o3)C2c2cc(OC)ccc2OC)nc1C (stereo unspecified)	0	1	-18	0	-1
CCc1cc2c(=O)nc3n(c2s1)Cc1ccccc1/C3=C(/O)c1ccc(F)cc1	3	7	10	0	2
CCN(CC)CCCNC(=O)C1c2ccccc2C(=O)N(C)C1c1ccc(OC)cc1 (stereo unspecified)	0	-8	5	795*	-6
